# pIC50: −log10 of the molar value.
# How the values were obtained:
# [1] = biological target: T1, Acyl-CoA:cholesterol acyltransferase (Oryctolagus cuniculus, UniProt Q95214); test: Tested for in vitro inhibition against Acyl coenzyme A:cholesterol acyltransferase of intestinal microsomes in cholesterol-fed rabbits; parameters: species or system Microsome
# T1 sequence (Q95214 whole entry): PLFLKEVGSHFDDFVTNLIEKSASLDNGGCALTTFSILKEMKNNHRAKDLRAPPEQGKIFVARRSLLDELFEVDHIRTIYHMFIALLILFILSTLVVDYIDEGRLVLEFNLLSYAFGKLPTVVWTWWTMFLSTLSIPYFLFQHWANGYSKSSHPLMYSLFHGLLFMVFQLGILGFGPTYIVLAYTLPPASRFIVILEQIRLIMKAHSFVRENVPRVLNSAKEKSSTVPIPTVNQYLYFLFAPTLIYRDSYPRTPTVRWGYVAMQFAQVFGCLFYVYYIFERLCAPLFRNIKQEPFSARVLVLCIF
# How it was run: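 Microsomes were prepared from intestine of cholesterol-fed rabbits. ACAT activity was measured using [1-14C]oleoyl-CoA as substrate. Each determination was run in triplicate.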
# Rattus norvegicus [2] = organism: Rattus norvegicus; test: Percent change in total cholesterol in peanut oil (5.5%)-, cholic acid (0.3%)-, Cholesterol (1.5%)-fed rats after a single dose.; assay type: functional
# How it was run: (§1)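 Male Sprague-Dawley rats (200-225 g), n=5-7/group, given a single oral dose at 4 p.m. as a suspension in 1.5% CMC/0.2% Tween-20 in water (50 mg/kg); controls received vehicle alone. The rats then had free access to chow with peanut oil, cholesterol and cholic acid. At 8 a.m. next day they were bled by cardiac puncture under ether, and serum total cholesterol was measured as % change versus controls (unpaired two-tailed t-test).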
# Rattus norvegicus [3] = organism: Rattus norvegicus; test: Percent change in total cholesterol in peanut oil (5.5%) - cholic acid (0.3%) - Cholesterol (1.5%) fed rats after a single dose; assay type: functional; how it was run: as §1
# [4] = Compound was evaluated for the distribution coefficient at pH 7.4; assay type: physicochemical; conditions: octanol/water, read-out: logD
# Rattus norvegicus [5] = test: Compound was evaluated for the percentage change in total cholesterol in peanut oil (5.5%)-cholic acid (0.3%)-cholesterol (1.5%)-fed rats at 30 mg/kg; assay type: functional
SMILES,pIC50 [1],logD [4],Delta TC (Rattus norvegicus [2]) [%],Delta TC (Rattus norvegicus [3]) [%],Delta TC (Rattus norvegicus [5]) [%]
CC(C)c1cccc(C(C)C)c1NC(=O)NCC1(c2ccc(NCCO)cc2)CCCC1,7.60,,-63,,
CC(C)c1cccc(C(C)C)c1NC(=O)NCC1(c2ccc(N(CCO)CCO)cc2)CCCC1,7.68,,-50,,
CC(C)c1cccc(C(C)C)c1NC(=O)NCC1(c2cccc(CO)c2)CCCC1,7.82,,-40,,
CC(C)c1cccc(C(C)C)c1NC(=O)NCC1(c2ccc(CO)cc2)CCCC1,,,19,,
CC(C)c1cccc(C(C)C)c1NC(=O)NCC1(c2cccc(C(F)(F)F)c2)CCCC1,7.57,,,-45,
Cc1ccc(C)c(C2(CNC(=O)Nc3c(C(C)C)cccc3C(C)C)CCCC2)c1,7.41,,,-48,
CC(C)c1cccc(C(C)C)c1NC(=O)NCC1(c2ccc(Cl)cc2)CCCC1,7.49,,,-64,
Cc1ccccc1C1(CNC(=O)Nc2c(C(C)C)cccc2C(C)C)CCCC1,7.77,,,-73,
CC(C)c1cccc(C(C)C)c1NC(=O)NCC1(c2cccc(OCc3ccccc3)c2)CCCC1,7.52,,-73,,
CC(C)c1cccc(C(C)C)c1NC(=O)NCC1(c2ccc(C(=O)O)cc2)CCCC1,5.51,,-8,,
CC(C)c1cccc(C(C)C)c1NC(=O)NCC1(c2ccc(OCc3ccccc3)cc2)CCCC1,7.47,,-33,,
Cc1ccc(C2(CNC(=O)Nc3c(C(C)C)cccc3C(C)C)CCCC2)c(C)c1,7.30,,,-50,

# Continued, in another order:
pIC50 [1],logD [4],SMILES,Delta TC (Rattus norvegicus [2]) [%],Delta TC (Rattus norvegicus [3]) [%],Delta TC (Rattus norvegicus [5]) [%]
7.89,,COc1cccc(C2(CNC(=O)Nc3c(C(C)C)cccc3C(C)C)CCCC2)c1,-42,,
6.21,,CC(C)c1cccc(C(C)C)c1NC(=O)NCC1(c2cccc(C(=O)O)c2)CCCC1,-40,,
7.38,,CC(C)c1cccc(C(C)C)c1NC(=O)NCC1(c2ccc(O)cc2)CCCC1,-31,,
7.20,,CC(C)c1cccc(C(C)C)c1NC(=O)NCC1(c2ccc(C(C)(C)C)cc2)CCCC1,,-48,
7.48,4.55,CC(=O)OCCN(CCOC(C)=O)Cc1cccc(C2(CNC(=O)Nc3c(C(C)C)cccc3C(C)C)CCCC2)c1,-35,,-71
7.68,,CC(C)c1cccc(C(C)C)c1NC(=O)NCC1(c2cccc(N)c2)CCCC1,-75,,
7.25,,Cc1cc(C)c(C2(CNC(=O)Nc3c(C(C)C)cccc3C(C)C)CCCC2)c(C)c1,,-24,
7.36,5.23,CC(C)c1cccc(C(C)C)c1NC(=O)NCC1(c2cccc(CBr)c2)CCCC1,,-26,
6.36,3.64,CC(C)c1cccc(C(C)C)c1NC(=O)NCC1(c2cccc(CN)c2)CCCC1,-49,,
7.60,,Cc1ccc(C2(CNC(=O)Nc3c(C(C)C)cccc3C(C)C)CCCC2)cc1,,-70,
